Source: ChEMBL document CHEMBL4513216, “Probing the Open Global Health Chemical Diversity Library for Multistage-Active Starting Points for Next-Generation Antimalarials” (ACS Infect Dis, 2020)

Assay: Toxicity liver stage against HepG2, at 10uM
Format: cell-based
Parameters: test concentration 10 uM, cell line HepG2-A16-CD81EGFP
Details: human, HepG2-A16-CD81EGFP cells; read-out: INHIBITION
Procedure, shortened: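 Uninfected HepG2-A16-CD81EGFP cells, 3 × 10^3 per well, 1536-well, plated on prespotted compound at 10 μM final, parasite-free screening media added to match infected plates; puromycin 10 μM positive, DMSO 0.5% negative; run in parallel with 48 h PbLuc assay at 37 °C, 5% CO2; viability by CellTiter-Glo luminescence, normalized to controls.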

SMILES: COc1cccc(-c2cc(C(=O)NCCn3nc(C)nc3C)[nH]n2)c1
- cytotoxicity at 10 µM: -2.77%

SMILES: CCN(C)C(=O)CCN(C)Cc1cnc(C)s1
- cytotoxicity at 10 µM: 4.04%

SMILES: CN(Cc1ccc(F)cc1)C(=O)Cn1nc(-c2ccc(F)cc2)oc1=O
- cytotoxicity at 10 µM: 8.68%

SMILES: O=C(NCc1cn2c(n1)CN(CC1CCOCC1)CC2)C1CCC1
- cytotoxicity at 10 µM: -12.1%

SMILES: CCOc1ccc(Br)cc1-c1cc(N)[nH]n1
- cytotoxicity at 10 µM: -2.97%

SMILES: CCNC(=O)CNS(=O)(=O)Cc1cc(-c2ccccc2)no1
- cytotoxicity at 10 µM: -6.71%

SMILES: CNc1ccnc(N2CCCC(C(=O)c3ccccn3)C2)n1 (configuration not stated)
- cytotoxicity at 10 µM: -12.1%

SMILES: CCC(=O)N(CC(N)=O)Cc1cccc(Oc2ccccc2)c1
- cytotoxicity at 10 µM: 9.66%

SMILES: CN1CCN(S(=O)(=O)c2cccc(F)c2)c2cnccc21
- cytotoxicity at 10 µM: -2.95%

SMILES: CCc1nc(CC(=O)NCC2(C(N)=O)CCOCC2)cs1
- cytotoxicity at 10 µM: -9.92%

SMILES: CCn1nc(C)c2nc(C(C)C)nc(NCC(=O)N3CCOCC3)c21
- cytotoxicity at 10 µM: 3.07%

SMILES: Cc1ccsc1C(=O)NCc1ccnc(OCC(F)(F)F)c1
- cytotoxicity at 10 µM: -6.19%

SMILES: Cc1cccc2nc(CN3CCCC3Cn3cccn3)cn12 (configuration not stated)
- cytotoxicity at 10 µM: 0.893%

SMILES: CN1CC(c2ccccc2)CC12CCN(C(=O)c1cccnc1)CC2 (configuration not stated)
- cytotoxicity at 10 µM: 10.2%

SMILES: COc1ccc(OC2CCN(Cc3ccn(C)c(=O)c3)CC2)cc1
- cytotoxicity at 10 µM: -5.25%

SMILES: O=C(CCc1cscn1)N1CCCC(n2cncn2)C1 (configuration not stated)
- cytotoxicity at 10 µM: -3.81%

SMILES: CC(C)c1nn(C)cc1CNC1CCOc2ccccc21 (configuration not stated)
- cytotoxicity at 10 µM: 0.923%

SMILES: Cc1cnc(CN2CCCC(c3nc4ccccc4n3C(C)C)C2)o1 (configuration not stated)
- cytotoxicity at 10 µM: -8.14%

SMILES: Cc1ccc(CNC(=O)CN2CCN(CC(O)C3CC3)CC2)cc1 (configuration not stated)
- cytotoxicity at 10 µM: 4.91%

SMILES: COc1cccc(CN2CCc3nc(C(=O)NCC(C)C)sc3CC2)c1
- cytotoxicity at 10 µM: 16.8%

SMILES: Cc1c(C(C)NC2CCOCC2)cnn1-c1ccc(F)cc1F (configuration not stated)
- cytotoxicity at 10 µM: -8.87%

SMILES: O=C(NC1CCC(O)CC1)c1ccc2nc(-c3ccccc3)cn2c1 (configuration not stated)
- cytotoxicity at 10 µM: 8.99%

SMILES: COc1ccccc1C1(CNCc2cccc(C#N)c2)CCOCC1
- cytotoxicity at 10 µM: 6.37%

SMILES: O=C(O)c1cnc2c(Br)cccc2c1O
- cytotoxicity at 10 µM: 15.5%

SMILES: CN(C)C(=O)C1(c2cnccn2)CCCN1C(=O)Cc1ccccc1 (configuration not stated)
- cytotoxicity at 10 µM: 0.225%

SMILES: CCN(CC)C(=O)Cn1ccc2cc(NC(=O)COC)ccc21
- cytotoxicity at 10 µM: -7.89%

SMILES: O=C(CN(Cc1cccs1)C1CCS(=O)(=O)C1)NC1CCCCC1 (configuration not stated)
- cytotoxicity at 10 µM: -7.53%

SMILES: COCCN(Cc1ccc(C)o1)C(=O)Nc1nnc(C(F)F)s1
- cytotoxicity at 10 µM: 1.24%

SMILES: Cc1ccccc1CN(CCN(C)C)Cc1ccc(S(C)(=O)=O)cc1
- cytotoxicity at 10 µM: 6.3%

SMILES: CN1CCN(S(=O)(=O)c2cccc(C#N)c2)c2ccc(F)cc21
- cytotoxicity at 10 µM: 2.98%

SMILES: O=C(CCc1ccc(F)cc1)NS(=O)(=O)c1ccc2c(c1)OCCO2
- cytotoxicity at 10 µM: -12.8%

SMILES: Cc1csc2c(=O)n(CCN3CCC(c4ccccc4)CC3)cnc12
- cytotoxicity at 10 µM: 1.2%

SMILES: O=C(NCCCN1CCOCC1)c1nc(-c2ccc3cc[nH]c3c2)no1
- cytotoxicity at 10 µM: -0.663%

SMILES: CC(C)c1noc(CCC(=O)Nc2cc(C(F)(F)F)c[nH]c2=O)n1
- cytotoxicity at 10 µM: -0.387%

SMILES: CC(C)N(C)S(=O)(=O)N(Cc1cccs1)CC1CCCO1 (configuration not stated)
- cytotoxicity at 10 µM: -53.7%

SMILES: Fc1cccc(-c2nnn3c2COC(CNCc2cccs2)C3)c1 (configuration not stated)
- cytotoxicity at 10 µM: 1.07%

SMILES: CC(C)(C)NC(=O)C1CSCN1S(=O)(=O)c1ccccc1F (configuration not stated)
- cytotoxicity at 10 µM: -8.23%

SMILES: CCOC(=O)c1ccccc1NC(=O)CN(C)Cc1ccccc1Cl
- cytotoxicity at 10 µM: -5.65%

SMILES: O=C(O)C1(Oc2cccc(F)c2)CCN(c2ccncc2)CC1
- cytotoxicity at 10 µM: 0.423%

SMILES: CC(=O)NC[C@H]1OC[C@@H](NC2CCC(F)(F)CC2)[C@@H]1O
- cytotoxicity at 10 µM: -8.57%

SMILES: O=C(NCc1cc(=O)n2c(n1)CN(CC1CCOC1)CCC2)C1CC1 (configuration not stated)
- cytotoxicity at 10 µM: -11.2%

SMILES: Cc1cnccc1NCCn1ccnc1C1CCCCC1
- cytotoxicity at 10 µM: -4.2%

SMILES: CCc1nccn1CC1CCCN1S(=O)(=O)Cc1ccccc1 (configuration not stated)
- cytotoxicity at 10 µM: -13.4%

SMILES: CCN(CC)c1ncc(Cl)c(C(=O)NC2CCc3nccn3C2)n1 (configuration not stated)
- cytotoxicity at 10 µM: -49.5%

SMILES: CC(=O)N1C[C@@H]2CN(Cc3cccnc3)CCO[C@@H]2C1
- cytotoxicity at 10 µM: -0.271%

SMILES: Cc1ncc(CNC(=O)NC2CCN(C3CCCC3)CC2)s1
- cytotoxicity at 10 µM: -9.01%

SMILES: CC[C@@H]1N(Cc2ccc(F)cc2)CCC[C@]12CCC(=O)N2CCOC
- cytotoxicity at 10 µM: 11.5%

SMILES: Cn1cnc2c1C(COCc1ccccc1)N(Cc1ccncc1)CC2 (configuration not stated)
- cytotoxicity at 10 µM: -1.99%

SMILES: CCCc1nnc(NC(=O)N2CCCC(NC(C)=O)C2)s1 (configuration not stated)
- cytotoxicity at 10 µM: 5.41%

SMILES: O=C(c1coc(COc2ccccc2F)n1)N1CCC[C@H]1CO
- cytotoxicity at 10 µM: 0.835%

SMILES: COc1ccc(F)c(CN2CCCC(O)(CNCc3ccon3)C2=O)c1 (configuration not stated)
- cytotoxicity at 10 µM: 53.6%

SMILES: Cc1ccc(CN2C[C@@H]3COC[C@@H](CC(=O)N4CCOCC4)[C@@H]3C2)s1
- cytotoxicity at 10 µM: -2.04%

SMILES: Cc1ccc(CN2C[C@@H](OCc3csc(C)n3)[C@H]3COC[C@H]32)s1
- cytotoxicity at 10 µM: -5.21%

SMILES: CC(C)(C)c1ccc(C(=O)C2CCCN(C(=O)CNS(C)(=O)=O)C2)cc1 (configuration not stated)
- cytotoxicity at 10 µM: 4.1%

SMILES: CC(Oc1ccc2c(c1)OCO2)C(=O)N1CCC(c2ncc[nH]2)CC1 (configuration not stated)
- cytotoxicity at 10 µM: -2.58%

SMILES: CC(C)(C)c1n[nH]c(C2CN(C(=O)CCc3cccs3)CCO2)n1 (configuration not stated)
- cytotoxicity at 10 µM: -10.6%

SMILES: CC(O)CCN(C)S(=O)(=O)Cc1ccc(Br)cc1 (configuration not stated)
- cytotoxicity at 10 µM: 3.47%

SMILES: O=C(c1cccc(S(=O)(=O)NCCc2nccs2)c1)N1CCOCC1
- cytotoxicity at 10 µM: -4.19%

SMILES: O=C(CCn1c(C(F)(F)F)cc2cccnc21)N1CCC(O)CC1
- cytotoxicity at 10 µM: -28.5%

SMILES: COc1cc(CCC(=O)N2CCC(c3cncc(C)n3)CC2)on1
- cytotoxicity at 10 µM: 4.46%

SMILES: Cc1ccnc(N2C[C@H]3CC[C@@H](C2)N(CC2CCC2)C3=O)n1
- cytotoxicity at 10 µM: 11.4%

SMILES: Cc1nc(C2CCCN(c3ncc(Br)cn3)C2)no1 (configuration not stated)
- cytotoxicity at 10 µM: -0.598%

SMILES: CCOc1ccccc1OCCN(C)Cc1ncnn1CC
- cytotoxicity at 10 µM: 10.2%

SMILES: Cc1ccc(C(=O)N2C[C@H](N3CCOCC3)[C@@H]3OCCC[C@@H]32)cn1
- cytotoxicity at 10 µM: -108%

SMILES: CC[C@@H](C)[C@@H](N)C(=O)Nc1cccc(-c2cnc(N(C)C)nc2)c1
- cytotoxicity at 10 µM: -4.78%

SMILES: CN1CCOC(CN(C(=O)CCc2cnn(C)c2)c2nccs2)C1 (configuration not stated)
- cytotoxicity at 10 µM: -10.2%

SMILES: COCCN(Cc1ccc(C)cc1)Cc1nccn1C
- cytotoxicity at 10 µM: -63.3%

SMILES: CCCN(CCc1ccccn1)C(=O)CCc1cnn(C)c1
- cytotoxicity at 10 µM: -2.84%

SMILES: Cc1ccccc1CC(=O)N(C)C1CCN(c2ccccn2)CC1
- cytotoxicity at 10 µM: -2.74%

SMILES: CC(C)c1nc(C2CCCNC2)no1 (configuration not stated)
- cytotoxicity at 10 µM: 0.684%

SMILES: COc1cc(O)cc2c1C(=O)CC(c1ccc(O)cc1)O2 (configuration not stated)
- cytotoxicity at 10 µM: -3.07%

SMILES: CC(C)n1cc(CN2CCCN(C(=O)c3ccnn3C)CC2)cn1
- cytotoxicity at 10 µM: 2.79%

SMILES: O=C(NCC1CC1)[C@@H]1CCO[C@@H]2CCN(CCc3ccccc3)C[C@H]21
- cytotoxicity at 10 µM: 1.14%

SMILES: c1ccc(CN2CCCC(Cn3cncn3)C2)nc1 (configuration not stated)
- cytotoxicity at 10 µM: -9.93%

SMILES: CCOC(C)c1nc(CN2CCN(c3nccc(C)n3)CC2)cs1 (configuration not stated)
- cytotoxicity at 10 µM: -8.89%

SMILES: O=C1COc2ccc(Cl)cc2CN1CC1CC1
- cytotoxicity at 10 µM: -9.2%

SMILES: CS(=O)(=O)N1CCN(CC(=O)Nc2cccc(Cl)c2)CC1
- cytotoxicity at 10 µM: -50.8%

SMILES: CCN1CCC2(C=C(C(=O)NC3CC3)c3ccccc32)CC1
- cytotoxicity at 10 µM: 6.2%

SMILES: CC(c1ccon1)N(C)C(=O)C1CCN(C2CCCCC2)CC1 (configuration not stated)
- cytotoxicity at 10 µM: -20.2%

SMILES: Cc1nc(CN2CCCC3(CCN(c4cnn(C)c4)C3=O)C2)cs1 (configuration not stated)
- cytotoxicity at 10 µM: 3.16%

SMILES: CN(CCC#N)C(=O)CN1CCCC1c1ccsc1 (configuration not stated)
- cytotoxicity at 10 µM: -5.26%

SMILES: COCC(=O)N1CCC2(CC1)CC(N1CCOCC1)c1ccc(C)cc12 (configuration not stated)
- cytotoxicity at 10 µM: -116%
